From ChEMBL document CHEMBL1949587 (Bioorg Med Chem, 2012)
Converted amounts (≈) assume the structure as drawn. The source made the active and inactive calls. The rule behind the calls is not given here.

What was measured:
HUVEC [1] = experiment: Selectivity ratio of IC50 for human HCT116 cells to IC50 for HUVEC cells
HCT-116 = experiment: Antiproliferative activity against human HCT116 cells; format: cell-based
HUVEC [2] = experiment: Antiangiogenic activity in HUVEC assessed as inhibition of VEGF-induced cell proliferation after 4 days; format: functional, cell-based; conditions: Homo sapiens, 96 h
Procedure, shortened: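 HUVECs maintained in RPMI1640 with 10% FCS, 50 μg/mL heparin and ECGS, then seeded at 3000 cells/well in RPMI1640 with 5% FCS and 20 ng/mL VEGF, with compound at serially diluted concentrations. Incubated at 37 °C, 5% CO₂. Read-out is Cell Counting Kit-8, absorbance at 450 nm. Inhibition = (1−T/C)×100 against untreated control.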

[3] = Solubility of the compound in fasted state simulated intestinal fluid at 10 mM after 2 hrs by HPLC-UV analysis; format: physicochemical
Procedure, shortened: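 Triplicate samples made from 10 mM DMSO stocks. DMSO evaporated (1 h), residue dissolved in FaSSIF and shaken 2 h. Solutions filtered, filtrate analysed by UV or HPLC-UV against a four-point calibration curve from the stocks. Result in µg/mL.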

[4] = Clearance in mouse liver microsome at 5 uM after 60 mins by LC-MS/MS analysis; format: ADME; conditions: liver microsomes, read-out: CLH
Procedure, shortened: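 Test compound at 5 µM incubated with mouse liver microsomes, 1.0 mg protein/mL, in 50 mM potassium phosphate pH 7.4 at 37 °C. Started by adding NADPH generating system (glucose 6-phosphate 3.2 mM, β-NADP 2.6 mM, MgCl2 6.5 mM). Substrate depletion measured against internal standard. Intrinsic clearance is the first-order decay constant normalized to protein.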

[5] = Toxicity in human Calu6 cells xenografted po dosed BALB/c mouse assessed as body weight change administered qd for 11 days; conditions: in vivo
Calu-6 [6] = experiment: Antitumor activity against human Calu6 cells xenografted in BALB/c mouse assessed as tumor growth inhibition at 80 mg/kg, po qd for 11 days; format: functional, organism-based; parameters: dose 80 mg/kg
Procedure, shortened: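 Female Balb/c nude mice carried s.c. flank Calu-6 xenografts, 5.0×10⁶ cells in Hanks' solution. At 200 mm³, mice were randomized into 4 groups (n = 5): vehicle, 150 mg/kg, sunitinib 80 mg/kg, or both. Each group dosed orally once daily for 11 days. Volume = 1/2 × long × short². Inhibition from volume change against control.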

[7] = biological target: Vascular endothelial growth factor receptor 2 (Homo sapiens, UniProt P35968); experiment: Inhibition of VEGFR2
Calu-6 [8] = experiment: Antiangiogenic activity in human Calu6 cells xenografted in BALB/c mouse assessed as microvessel density reduction at 300 mg/kg, po after 11 days by immunohistochemical staining method; format: functional; parameters: scale not given: the % may be the effect or the level left; conditions: dose 600 mg/kg, in the assay text read “600 mg/kg” for “300 mg/kg”
Procedure, shortened: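 Female Balb/c nude mice given Calu-6 cells s.c. in the flank, 5.0×10⁶ cells per mouse. Dosing was oral, once daily for 11 days, starting once tumors reached 150 mm³. Tumors taken 24 h after the last dose and frozen-sectioned from the mid-portion. Vessels stained with anti-mouse CD31 and counted by image analysis. Density decrease expressed against control.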

Calu-6 [9] = experiment: Antitumor activity against human Calu6 cells xenografted in BALB/c mouse assessed as tumor growth inhibition at 600 mg/kg, po for 11 days relative to control; format: functional; conditions: Calu-6, 264 h, read-out: TGI
Procedure, shortened: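 Calu-6 cells in Hanks' balanced salt solution implanted s.c. in the flank of female Balb/c nude mice, 5.0×10⁶ per mouse. Oral dosing once daily for 11 days, starting at tumor volume 150 mm³. Volume = 1/2 × long × short². Tumor growth inhibition taken from change in volume of the treated group against change in controls.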

Vascular endothelial growth factor receptor 2, sequence (P35968 whole entry): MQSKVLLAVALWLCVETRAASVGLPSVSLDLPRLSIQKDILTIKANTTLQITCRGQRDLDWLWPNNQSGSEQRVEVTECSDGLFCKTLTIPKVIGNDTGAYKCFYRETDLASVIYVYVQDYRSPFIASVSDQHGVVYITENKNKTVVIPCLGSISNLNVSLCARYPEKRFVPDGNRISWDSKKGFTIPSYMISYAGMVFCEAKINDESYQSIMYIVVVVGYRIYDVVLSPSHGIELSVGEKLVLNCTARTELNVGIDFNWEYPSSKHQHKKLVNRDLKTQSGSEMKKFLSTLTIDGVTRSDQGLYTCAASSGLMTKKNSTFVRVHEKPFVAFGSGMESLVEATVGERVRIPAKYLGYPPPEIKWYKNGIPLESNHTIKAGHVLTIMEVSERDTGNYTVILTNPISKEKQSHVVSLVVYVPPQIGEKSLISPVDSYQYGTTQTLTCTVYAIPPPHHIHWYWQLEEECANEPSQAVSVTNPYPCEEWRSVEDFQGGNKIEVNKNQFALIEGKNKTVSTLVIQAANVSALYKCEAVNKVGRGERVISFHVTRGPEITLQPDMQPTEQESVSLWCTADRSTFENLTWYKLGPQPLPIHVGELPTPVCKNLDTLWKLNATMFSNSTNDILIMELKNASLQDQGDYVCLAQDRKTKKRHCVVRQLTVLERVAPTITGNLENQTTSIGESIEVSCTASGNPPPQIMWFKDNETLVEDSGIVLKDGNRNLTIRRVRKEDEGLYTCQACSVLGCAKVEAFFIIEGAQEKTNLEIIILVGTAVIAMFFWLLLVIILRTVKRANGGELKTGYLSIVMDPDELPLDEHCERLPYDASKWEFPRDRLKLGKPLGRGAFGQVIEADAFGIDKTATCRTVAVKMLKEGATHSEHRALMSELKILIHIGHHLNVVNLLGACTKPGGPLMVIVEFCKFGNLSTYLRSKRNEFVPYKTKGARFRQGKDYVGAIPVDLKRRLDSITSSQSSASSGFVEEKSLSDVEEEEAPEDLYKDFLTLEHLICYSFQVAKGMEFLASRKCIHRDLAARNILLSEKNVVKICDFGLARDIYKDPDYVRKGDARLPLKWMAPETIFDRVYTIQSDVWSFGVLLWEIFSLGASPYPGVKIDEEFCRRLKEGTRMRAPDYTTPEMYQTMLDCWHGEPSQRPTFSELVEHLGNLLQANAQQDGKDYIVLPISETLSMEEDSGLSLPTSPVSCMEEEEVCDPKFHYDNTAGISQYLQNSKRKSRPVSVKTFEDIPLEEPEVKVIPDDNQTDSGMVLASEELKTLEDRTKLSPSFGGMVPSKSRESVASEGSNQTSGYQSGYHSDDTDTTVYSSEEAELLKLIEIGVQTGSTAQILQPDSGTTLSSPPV

## COc1ccc(C(N)=O)cc1/C=C/c1ccccc1
HUVEC [1]
  Ratio IC50: 15
HCT-116
  IC50: 36 µM
HUVEC [2]
  IC50: 2.4 µM

## COc1ccc(C(=O)NCC(O)CO)cc1/C=C/c1ccc(Cl)cc1 (stereo not drawn)
HCT-116
  IC50: 12 µM
[3]
  solubility at 2 h, 10000 µM: 317 µg/mL (≈ 876 µM)
[4]
  microsomal CLint at 5 µM: 10 µL/min/mg
HUVEC [2]
  IC50: 0.4 µM

## COc1ccc(C(N)=O)cc1/C=C/c1ccccc1F
HUVEC [1]
  Ratio IC50: 13
HCT-116
  IC50: 26 µM
HUVEC [2]
  IC50: 2 µM

## COc1ccc(C(N)=O)cc1C(=O)Nc1ccc(Cl)cc1
HUVEC [1]
  Ratio IC50: >9
HCT-116
  IC50: > 50 µM
[3]
  solubility at 2 h, 10000 µM: 5 µg/mL (≈ 16.4 µM)
[4]
  microsomal CLint at 5 µM: 16 µL/min/mg
HUVEC [2]
  IC50: 5.5 µM

## COc1ccc(C(N)=O)cc1/C=C\c1ccc(Cl)cc1
HUVEC [1]
  Ratio IC50: 10
HCT-116
  IC50: 29 µM
[3]
  solubility at 2 h, 10000 µM: 137 µg/mL (≈ 476 µM)
[4]
  microsomal CLint at 5 µM: 544 µL/min/mg
HUVEC [2]
  IC50: 2.9 µM

## CCN(CC)CCNC(=O)c1c(C)[nH]c(/C=C2\C(=O)Nc3ccc(F)cc32)c1C [SUNITINIB]
[5]
  MTD at 264 h: 80 mg/kg
Calu-6 [6]
  TGI: Active

## COc1ccc(C(=O)O)cc1COc1ccc(Cl)c(C)c1
HCT-116
  IC50: > 50 µM
HUVEC [2]
  IC50: > 50 µM

## COc1ccc(C(C)=O)cc1COc1ccc(Cl)cc1
HUVEC [1]
  Ratio IC50: 33
HCT-116
  IC50: 39 µM
HUVEC [2]
  IC50: 1.2 µM

## COc1ccc(C(N)=O)cc1COc1ccc(Cl)cc1
[7]
  IC50: > 50 µM
Calu-6 [8]
  Activity: 27%
HUVEC [1]
  Ratio IC50: >75
HCT-116
  IC50: > 50 µM
[4]
  microsomal CLint at 5 µM: 97 µL/min/mg
HUVEC [2]
  IC50: 0.66 µM
Calu-6 [9]
  inhibition in vivo at 600 mg/kg: 62%

## COc1ccc(C(N)=O)cc1/C=C/c1cccc(C)c1
HUVEC [1]
  Ratio IC50: 5.9
HCT-116
  IC50: 23 µM
HUVEC [2]
  IC50: 3.9 µM

## COc1ccc(C(N)=O)cc1/C=C/c1cccc(F)c1
HUVEC [1]
  Ratio IC50: >6
HCT-116
  IC50: > 50 µM
HUVEC [2]
  IC50: 8.3 µM

## CCOc1ccc(C(N)=O)cc1/C=C/c1ccc(Cl)cc1
HUVEC [1]
  Ratio IC50: 8.9
HCT-116
  IC50: 1.7 µM
[3]
  solubility at 2 h, 10000 µM: 10 µg/mL (≈ 33.1 µM)
[4]
  microsomal CLint at 5 µM: 123 µL/min/mg
HUVEC [2]
  IC50: 0.19 µM

## COc1ccc(C(N)=O)cc1/C=C/c1ccc(C(F)(F)F)cc1
HUVEC [1]
  Ratio IC50: 40
HCT-116
  IC50: 35 µM
HUVEC [2]
  IC50: 0.88 µM

## CN(C)CCOc1ccc(C(N)=O)cc1/C=C/c1ccc(Cl)cc1
HUVEC [1]
  Ratio IC50: 0.6
HCT-116
  IC50: 4.9 µM
[3]
  solubility at 2 h, 10000 µM: 109 µg/mL (≈ 316 µM)
[4]
  microsomal CLint at 5 µM: 288 µL/min/mg
HUVEC [2]
  IC50: 8.4 µM

## COc1ccc(C(=O)NCCO)cc1/C=C/c1ccc(Cl)cc1
HUVEC [1]
  Ratio IC50: 19
HCT-116
  IC50: 17 µM
[3]
  solubility at 2 h, 10000 µM: 16 µg/mL (≈ 48.2 µM)
[4]
  microsomal CLint at 5 µM: 73 µL/min/mg
HUVEC [2]
  IC50: 0.91 µM

## Cc1cc(OCc2cccc(C#N)c2)ccc1Cl
HUVEC [1]
  Ratio IC50: 4.1
HCT-116
  IC50: 45 µM
HUVEC [2]
  IC50: 11 µM

## COc1ccc(C(N)=O)cc1/C=C/c1ccc(F)cc1
HUVEC [1]
  Ratio IC50: 11
HCT-116
  IC50: 24 µM
HUVEC [2]
  IC50: 2.1 µM

## CCc1ccc(OC)c(COc2ccc(Cl)c(C)c2)c1
HUVEC [1]
  Ratio IC50: 1.1
HCT-116
  IC50: 43 µM
HUVEC [2]
  IC50: 40 µM

## COc1ccc(C(N)=O)cc1/C=C/c1ccc(C#N)cc1
HUVEC [1]
  Ratio IC50: 5.2
HCT-116
  IC50: 16 µM
HUVEC [2]
  IC50: 3.1 µM

## COc1ccc(C(=O)N(C)C)cc1/C=C/c1ccc(Cl)cc1
HUVEC [1]
  Ratio IC50: 14
HCT-116
  IC50: 35 µM
HUVEC [2]
  IC50: 2.5 µM

## COc1ccc(C(N)=O)cc1/C=C/c1ccc(C)cc1
HUVEC [1]
  Ratio IC50: 30
HCT-116
  IC50: 48 µM
HUVEC [2]
  IC50: 1.6 µM

## NC(=O)c1ccc(OCCOCCO)c(/C=C/c2ccc(Cl)cc2)c1
HCT-116
  IC50: 38 µM
[3]
  solubility at 2 h, 10000 µM: 74 µg/mL (≈ 205 µM)
[4]
  microsomal CLint at 5 µM: 247 µL/min/mg
HUVEC [2]
  IC50: 11 µM

## COc1ccc(C(N)=O)cc1/C=C/c1cccc(Cl)c1
HUVEC [1]
  Ratio IC50: 0.6
HCT-116
  IC50: 15 µM
HUVEC [2]
  IC50: 24 µM
